{"source": "ChEMBL document CHEMBL4477209", "about": "“Indole-2-carboxamide-based MmpL3 Inhibitors Show Exceptional Antitubercular Activity in an Animal Model of Tuberculosis Infection” (J Med Chem, 2016)", "key": {"[1]": {"experiment": "Mutagenicity in Salmonella typhimurium TA100", "type": "toxicity", "conditions": "salmonella enterica subsp. enterica serovar typhimurium"}, "[2]": {"experiment": "AUMClast in BALB/c mouse lung at 100 mg/kg administered via oral gavage after 0.25 to 24 hrs by LC-MS analysis", "type": "ADME, organism-based", "conditions": "in vivo", "how_it_was_run": "(§1)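 Female BALB/c mice (20 g), single oral gavage dose of 100 mg/kg. Cardiac blood and lungs taken at 0, 0.25, 0.5, 1, 2, 4, 8 and 24 h (n = 3 per time point). Plasma separated by centrifugation; lungs bead-beaten in water and supernatant recovered. Drug quantified by LC-MS/MS against an indole-2-carboxamide internal standard. Parameters derived by noncompartmental analysis.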"}, "[3]": {"experiment": "Selectivity index, ratio of IC50 for african green monkey Vero cells to MIC for clinical isolates of Mycobacterium tuberculosis", "type": "toxicity", "conditions": "read-out: Selectivity Index"}, "[4]": {"system": "Mycobacterium tuberculosis", "experiment": "Antimycobacterial activity against Mycobacterium tuberculosis H37Rv infected in BALB/c mouse model assessed as bacterial growth inhibition in lungs at 100 mg/kg administered daily via oral gavage for 5 days per week measured after 28 days post dosage co-treated with 10 mg/kg of rifampin by Bliss synergy model based analysis", "type": "functional, organism-based", "how_it_was_run": "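Female BALB/c mice, 4-6 weeks old, aerosol-infected with H37Rv, day 1 implantation 3.4-log CFU per lung. Treatment from day 14: 100 mg/kg plus rifampin 10 mg/kg by oral gavage, doses at least 1 h apart, daily 5 days/week. Single-drug arms and untreated infected controls included, four mice per group. Lung CFU counted at day 28 of treatment on 7H11 selective agar.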"}, "[5]": {"target": "Cytochrome P450 2D6 (Homo sapiens, UniProt P10635)", "sequence (P10635 whole entry)": "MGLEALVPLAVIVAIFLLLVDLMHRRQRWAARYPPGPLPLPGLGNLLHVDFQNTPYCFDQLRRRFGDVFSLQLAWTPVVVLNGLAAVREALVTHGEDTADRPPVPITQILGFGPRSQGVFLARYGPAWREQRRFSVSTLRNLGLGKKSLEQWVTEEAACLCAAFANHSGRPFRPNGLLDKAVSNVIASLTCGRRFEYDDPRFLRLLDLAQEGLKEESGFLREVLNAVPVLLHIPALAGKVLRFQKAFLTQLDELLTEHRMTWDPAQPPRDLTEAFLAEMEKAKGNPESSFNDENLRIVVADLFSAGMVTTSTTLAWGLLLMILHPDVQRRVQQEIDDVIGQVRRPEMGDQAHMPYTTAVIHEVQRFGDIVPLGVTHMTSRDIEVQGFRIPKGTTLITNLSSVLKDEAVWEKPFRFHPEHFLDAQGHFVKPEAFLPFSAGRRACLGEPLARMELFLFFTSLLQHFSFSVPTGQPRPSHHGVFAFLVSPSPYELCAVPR", "experiment": "Inhibition of CYP2D6 (unknown origin)", "type": "ADME"}, "[6]": {"target": "T1, Aryl hydrocarbon receptor (Homo sapiens, UniProt P35869)", "T1 sequence (P35869 whole entry)": "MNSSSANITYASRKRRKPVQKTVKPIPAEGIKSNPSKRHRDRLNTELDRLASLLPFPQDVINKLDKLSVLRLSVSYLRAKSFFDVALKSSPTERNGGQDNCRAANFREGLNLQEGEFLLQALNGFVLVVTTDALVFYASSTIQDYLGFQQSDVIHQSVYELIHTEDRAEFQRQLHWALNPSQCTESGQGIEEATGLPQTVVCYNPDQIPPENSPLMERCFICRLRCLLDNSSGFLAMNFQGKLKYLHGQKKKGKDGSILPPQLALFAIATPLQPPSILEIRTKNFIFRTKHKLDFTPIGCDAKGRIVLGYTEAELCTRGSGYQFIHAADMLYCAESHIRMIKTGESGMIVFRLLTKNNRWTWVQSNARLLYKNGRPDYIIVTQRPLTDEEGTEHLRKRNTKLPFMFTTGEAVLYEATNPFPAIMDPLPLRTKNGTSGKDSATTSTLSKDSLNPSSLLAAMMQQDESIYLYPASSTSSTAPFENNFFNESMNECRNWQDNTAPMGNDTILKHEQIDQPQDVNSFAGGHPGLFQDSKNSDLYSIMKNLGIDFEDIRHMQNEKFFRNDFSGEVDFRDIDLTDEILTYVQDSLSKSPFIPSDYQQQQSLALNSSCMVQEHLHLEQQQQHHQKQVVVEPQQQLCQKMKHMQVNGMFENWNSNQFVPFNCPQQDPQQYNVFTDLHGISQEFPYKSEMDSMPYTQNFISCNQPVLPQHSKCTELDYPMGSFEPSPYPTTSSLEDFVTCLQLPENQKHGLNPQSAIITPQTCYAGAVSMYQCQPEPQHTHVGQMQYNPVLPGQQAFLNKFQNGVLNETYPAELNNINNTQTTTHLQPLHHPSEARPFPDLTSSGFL", "experiment": "Transactivation of AhR (unknown origin) assessed as upregulation of CYP1A2 at 0.1 to 1 microg/ml", "type": "ADME", "how_it_was_run": "(§2)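 Nuclear receptor reporter-gene induction assay, with reporters coupled to PXR, CAR or AhR. Compound was tested at 0.1–1, 3 and 8 μg/mL. Positive controls were rifampin for PXR, CITCO for CAR and 3-methylcholanthrene for AhR.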"}, "[7]": {"system": "Mycobacterium tuberculosis", "experiment": "Antimycobacterial activity against Mycobacterium tuberculosis H37Rv assessed as growth inhibition at 0.0313 times MIC after 7 to 14 days in presence of 0.5 times MIC of rifampin by alamar blue assay based by Bliss synergy model analysis", "type": "functional", "how_it_was_run": "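Checkerboard of 2-fold dilutions, 4.0 to 0.0313 × MIC of each drug combined with rifampin. M. tuberculosis H37Rv at 1 × 10^4 CFU per well in 200 μL. Single-drug, blank and full-growth controls included. alamarBlue read-out, percent inhibition calculated. Bliss independence applied to wells below 1 × MIC; Δfaxy > 0 taken as synergy, < 0 as antagonism.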"}, "[8]": {"experiment": "Stability in mouse hepatocytes assessed as compound remaining at 1 uM after 2 hrs", "type": "ADME, cell-based, Hepatocyte", "conditions": "read-out: Stability", "how_it_was_run": "(§3)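 Hepatocytes from human, mouse, rat or dog incubated with 1 μM starting concentration for 2 h; percent of parent compound remaining.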"}, "[9]": {"experiment": "Mutagenicity in Salmonella typhimurium TA1537", "type": "toxicity", "conditions": "salmonella enterica subsp. enterica serovar typhimurium"}, "[10]": {"experiment": "Mean residence time (last) in BALB/c mouse lung at 100 mg/kg administered via oral gavage by LC-MS analysis", "type": "ADME, organism-based", "how_it_was_run": "as §1"}, "[11]": {"system": "Mycobacterium tuberculosis H37Rv", "experiment": "Inhibition of MmpL3 in clinical isolates of drug sensitive Mycobacterium tuberculosis H37Rv after 7 to 14 days by alamar blue assay"}, "[12]": {"experiment": "AUMClast in BALB/c mouse plasma at 100 mg/kg administered via oral gavage after 0.25 to 24 hrs by LC-MS analysis", "type": "ADME, organism-based", "conditions": "in vivo", "how_it_was_run": "as §1"}, "[13]": {"experiment": "Stability in dog hepatocytes assessed as compound remaining at 1 uM after 2 hrs", "type": "ADME, cell-based, Canis lupus familiaris, Hepatocyte", "conditions": "read-out: Stability", "how_it_was_run": "as §3"}, "[14]": {"target": "T2, Nuclear receptor subfamily 1 group I member 2 (Homo sapiens, UniProt O75469)", "T2 sequence (O75469 whole entry)": "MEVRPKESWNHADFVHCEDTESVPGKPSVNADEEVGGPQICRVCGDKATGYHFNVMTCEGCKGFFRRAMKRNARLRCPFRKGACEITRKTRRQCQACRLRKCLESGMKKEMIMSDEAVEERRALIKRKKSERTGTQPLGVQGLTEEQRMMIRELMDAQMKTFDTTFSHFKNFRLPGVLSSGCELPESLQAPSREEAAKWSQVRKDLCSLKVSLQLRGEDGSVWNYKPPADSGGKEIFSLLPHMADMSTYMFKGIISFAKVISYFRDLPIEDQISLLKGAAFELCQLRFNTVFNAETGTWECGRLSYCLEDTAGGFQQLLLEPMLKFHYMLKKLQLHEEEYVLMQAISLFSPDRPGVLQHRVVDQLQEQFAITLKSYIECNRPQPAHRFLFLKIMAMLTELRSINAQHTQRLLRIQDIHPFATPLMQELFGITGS", "experiment": "Transactivation of PXR (unknown origin) assessed as upregulation of CYP3A4 at 3 to 8 microg/ml", "type": "ADME", "how_it_was_run": "as §2"}, "[15]": {"experiment": "Oral bioavailability in BALB/c mouse at 100 mg/kg administered for 30 to 120 mins followed by Mycobacterium tuberculosis H37Rv addition to compound treated serum incubated for 7 days by alamar blue reagent based serum inhibition titration assay", "type": "ADME, organism-based", "conditions": "in vivo", "how_it_was_run": "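Six-week-old female BALB/c mice (20 g) given one oral dose as suspension in 0.5% CMC in water; isoniazid 10 mg/kg as positive control, vehicle as negative. Serum collected at 30, 60 and 120 min, pooled from three mice per time point, 2-fold serially diluted. 10^4 CFU H37Rv added per well, 7 days at 37 °C. alamarBlue added for 16−18 h, fluorescence read at Ex544/Em590 and plotted against serum titration.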"}}, "note": "Active and inactive are the calls of the source. The calls are words filed in the database; no cut-off is given here."}
{"smiles": "C[C@@H]1[C@H]2C[C@@H](C[C@H]1NC(=O)c1cc3c(F)cc(F)cc3[nH]1)C2(C)C", "values": [{"measurement": "Activity", "setting": "[1]", "result": "Non-Toxic"}, {"measurement": "AUMClast", "setting": "[2]", "result": 433, "unit": "hr2.ug/g"}, {"measurement": "selectivity ratio", "setting": "[3]", "result": "≥ 16000"}, {"measurement": "Activity", "setting": "[4]", "result": "Active"}, {"measurement": "inhibition (INH)", "setting": "[5]", "result": 36.6, "unit": "%"}, {"measurement": "Activity", "setting": "[6]", "result": "Not Active"}, {"measurement": "growth inhibition (GI)", "setting": "[7]", "result": 90.5, "unit": "%"}, {"measurement": "remaining at 2 h, 1 µM", "setting": "[8]", "result": 15, "unit": "%"}, {"measurement": "Activity", "setting": "[9]", "result": "Non-Toxic"}, {"measurement": "MRT last", "setting": "[10]", "result": 8.49, "unit": "h"}, {"measurement": "MIC90", "setting": "[11]", "result": 0.012, "unit": "µM"}, {"measurement": "AUMClast", "setting": "[12]", "result": 137, "unit": "hr.hr.ug/ml"}, {"measurement": "remaining at 2 h, 1 µM", "setting": "[13]", "result": 18, "unit": "%"}, {"measurement": "Activity", "setting": "[14]", "result": "Active"}, {"measurement": "Drug uptake", "setting": "[15]", "result": "Active"}]}
